Measured values from ChEMBL document CHEMBL5154931, “Structure-Activity Relationships of 8-Hydroxyquinoline-Derived Mannich Bases with Tertiary Amines Targeting Multidrug-Resistant Cancer” (J Med Chem, 2022).

How the values were obtained:
Assay type in all cases: functional
[1] = Selectivity ratio of IC50 for cytotoxicity against human A-431 cells assessed as cell growth inhibition to IC50 for cytotoxicity against human A-431 cells expressing ABCB1 assessed as cell growth inhibition
[2] = Selectivity ratio of IC50 for cytotoxicity against human MES-SA cells assessed as cell growth inhibition to IC50 for cytotoxicity against multidrug resistance human MES-SA/Dx5 cells assessed as cell growth inhibition
[3] = Selectivity ratio of IC50 for cytotoxicity against human MES-SA cells assessed as cell growth inhibition in presence of P-gp inhibitor Tariquidar to IC50 for cytotoxicity against multidrug resistance human MES-SA/Dx5 cells assessed as cell growth inhibition in presence of P-gp inhibitor Tariquidar
MES-SA [4] = experiment: Cytotoxicity against human MES-SA cells assessed as cell growth inhibition incubated for 72 hrs in presence of P-gp inhibitor Tariquidar by PrestoBlue reagent based cell viability assay
Summary of the method: (§1)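 MES-SA and doxorubicin-selected MES-SA/Dx5 cells in DMEM with 10% FBS, 5 mmol/L glutamine, penicillin/streptomycin; 5000 cells/well attached 24 h, serial compound dilutions for 72 h, with or without 1 μM tariquidar. 5% PrestoBlue added after supernatant removal, 1 h at 37 °C, read ex 555/em 585 nm. Mean IC50 with SD, 2–53 independent assays.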

MES-SA/Dx5 [5] = experiment: Cytotoxicity against multidrug resistance human MES-SA/Dx5 cells assessed as cell growth inhibition incubated for 72 hrs in presence of P-gp inhibitor Tariquidar by PrestoBlue reagent based cell viability assay; details: MES-SA/Dx5, 72 h; summary of the method: as §1
MES-SA [6] = experiment: Cytotoxicity against human MES-SA cells assessed as cell growth inhibition incubated for 72 hrs by PrestoBlue reagent based cell viability assay; summary of the method: as §1
MES-SA/Dx5 [7] = experiment: Cytotoxicity against multidrug resistance human MES-SA/Dx5 cells assessed as cell growth inhibition incubated for 72 hrs by PrestoBlue reagent based cell viability assay; details: MES-SA/Dx5, 72 h; summary of the method: as §1
A-431 [8] = experiment: Cytotoxicity against human A-431 cells assessed as cell growth inhibition after 72 hrs by PrestoBlue reagent based cell viability assay; details: A-431, 72 h
Summary of the method: (§2)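 A431 and retrovirally P-gp (ABCB1)-transduced A431 cells kept in supplemented DMEM; 5000 cells/well attached 24 h, then serial compound dilutions for 72 h. Medium removed, 5% PrestoBlue (resazurin) added, 1 h at 37 °C, fluorescence ex 555/em 585 nm.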

A-431 [9] = experiment: Cytotoxicity against human A-431 cells expressing ABCB1 assessed as cell growth inhibition incubated for 72 hrs by PrestoBlue reagent based cell viability assay; details: A-431, 72 h; summary of the method: as §2

Row | SMILES | Ratio IC50 [1] | Ratio IC50 [2] | Ratio IC50 [3] | further results
1 | Oc1c(CN2CCCC2)ccc2cccnc12 | 5.2 |  |  | 
2 | CCN1CCN(C(c2cccnc2)c2ccc3cccnc3c2O)CC1 (stereo unspecified) |  | 2.1 | 1 | 
3 | CCOCc1cc(CN2CCOCC2)c(O)c2ncccc12 | 4.1 | 1.9 |  | 
4 | Oc1c(C(c2ccccc2)N2CCCCC2)cc(Cl)c2cccnc12 (stereo unspecified) |  | 1.1 |  | 
5 | COCc1cc(CN2CCN(c3ccccc3)CC2)c(O)c2ncccc12 | 3.9 | 2.2 |  | 
6 | CCOC(=O)C1CCN(Cc2cc(Cl)c3cccnc3c2O)CC1 | 4.1 |  |  | 
7 | CC(C)OCc1cc(CN2CCOCC2)c(O)c2ncccc12 | 2.5 |  |  | 
8 | Oc1c(C(c2ccncc2)N2CCCCC2)ccc2cccnc12 (stereo unspecified) | 7.8 | 1.9 |  | 
9 | CCCOCc1cc(CN2CCN(C)CC2)c(O)c2ncccc12 | 3 |  | 1.7 | 
10 | Oc1c(CN2CCCC2)cc(Cl)c2cccnc12 | 3.8 |  |  | 
11 | Oc1c(CN2CCN(c3ccccc3)CC2)cc(Cl)c2cccnc12 | 1.3 | 6 |  | 
12 | CN1CCN(Cc2cc(Cl)c3cccnc3c2O)CC1 | 2.3 |  |  | 
13 | Oc1c(C(c2ccccc2)N2CCOCC2)ccc2cccnc12 (stereo unspecified) |  | 1.8 |  | 
14 | CCOCc1cc(CN2CCN(C)CC2)c(O)c2ncccc12 | 2.9 |  | 1.3 | 
15 | CN1CCN(Cc2cnc3ccccc3c2O)CC1 |  | 1.99 |  | 
16 | Oc1ccc(CN2CCOCC2)c2cccnc12 |  | 0.7 |  | 
17 | Oc1c(CN2CCCCC2)cc(Br)c2cccnc12 | 3.2 | 10.8 |  | 
18 | CC(C)OCc1cc(CN2CCN(c3ccccc3)CC2)c(O)c2ncccc12 | 3.9 | 4.3 | 1.5 | 
19 | COCc1cc(CN2CCCC2)c(O)c2ncccc12 | 13.1 |  | 3 | 
20 | Oc1ccc(CN2CCCC2)c2cccnc12 |  | 1.5 |  | 
21 | CC(C)OCc1cc(CN2CCCCC2)c(O)c2ncccc12 | 3.9 |  | 1.3 | 
22 | COCc1cc(CN2CCC(C)CC2)c(O)c2ncccc12 | 6.1 |  | 1.4 | 
23 | CCOCc1cc(CN2CCN(c3ccccc3)CC2)c(O)c2ncccc12 | 3.1 |  | 1.5 | 
24 | Oc1c(CN2CCc3ccccc3C2)ccc2cccnc12 | 2 |  | 1.5 | IC50 (MES-SA [4]; read-out: IC50): 2.59 µM

Row | SMILES | Ratio IC50 [1] | Ratio IC50 [2] | Ratio IC50 [3] | further results
25 | Oc1c(C(c2cccnc2)N2CCOCC2)cc(Cl)c2cccnc12 (stereo unspecified) |  | 1.6 |  | 
26 | CCOCc1cc(CN2CCC(C)CC2)c(O)c2ncccc12 | 5 |  | 1.5 | 
27 | Oc1c(C(c2ccccn2)N2CCCCC2)cc(Cl)c2cccnc12 (stereo unspecified) | 2.1 |  | 2.5 | 
28 | CN1CCN(C(c2cccs2)c2ccc3cccnc3c2O)CC1 (stereo unspecified) |  | 0.8 |  | 
29 | Oc1c(CN2CCCCC2)cc(Cl)c2cccnc12 | 3.9 |  |  | 
30 | Oc1c(CN2CCCC2)cc(Br)c2cccnc12 | 2.9 | 9.8 | 1.5 | IC50 (MES-SA/Dx5 [5]): 2.69 µM
31 | Oc1ccccc1CN1CCNCC1 |  |  |  | IC50 (MES-SA [6]; read-out: IC50): > 100 µM; IC50 (MES-SA/Dx5 [7]; read-out: IC50): > 100 µM
32 | Oc1c(C(c2ccccn2)N2CCOCC2)cc(Cl)c2cccnc12 (stereo unspecified) |  | 1.6 |  | 
33 | COCc1cc(CN2CCOCC2)c(O)c2ncccc12 | 2.8 | 1.7 | 1.1 | 
34 | CCCOCc1cc(CN2CCN(c3ccccc3)CC2)c(O)c2ncccc12 | 2.4 |  | 1.7 | 
35 | CN1CCN(C(c2cccnc2)c2ccc3cccnc3c2O)CC1 (stereo unspecified) |  | 1.5 |  | 
36 | CCOCc1cc(CN2CCCC2)c(O)c2ncccc12 | 6 |  | 1.7 | 
37 | CC1CCN(Cc2cc(Cl)c3cccnc3c2O)CC1 | 6.1 |  |  | 
38 | CCN1CCN(C(c2ccccn2)c2cc(Cl)c3cccnc3c2O)CC1 (stereo unspecified) |  | 1.2 |  | 
39 | COCc1cc(CN2CCN(C)CC2)c(O)c2ncccc12 | 2.9 |  |  | 
40 | Oc1c(C(c2ccncc2)N2CCOCC2)ccc2cccnc12 (stereo unspecified) |  |  | 1.4 | 
41 | Oc1ccc(CN2CCCCCC2)c2cccnc12 |  | 1.2 |  | 
42 | Oc1c(C(c2cccnc2)N2CCCC2)ccc2cccnc12 (stereo unspecified) |  | 1.8 |  | 
43 | Oc1c(C(c2ccccn2)N2CCCC2)ccc2cccnc12 (stereo unspecified) | 4.4 |  |  | 
44 | Oc1c(C(c2ccccn2)N2CCCC2)cc(Cl)c2cccnc12 (stereo unspecified) | 3.7 |  |  | 
45 | Oc1c(C(c2ccncc2)N2CCCC2)ccc2cccnc12 (stereo unspecified) |  | 1.6 |  | 
46 | Oc1c(CN2CCOCC2)cc(Br)c2cccnc12 | 3.1 | 2.5 | 1.5 | 
47 | Cc1ccc(C(c2cc(Cl)c3cccnc3c2O)N2CCCC2)cc1 (stereo unspecified) |  | 2.3 |  | 
48 | Oc1c(CN2CCN(c3ccc(F)cc3)CC2)cc(Cl)c2cccnc12 | 1.3 |  |  | 

Row | SMILES | Ratio IC50 [1] | Ratio IC50 [2] | Ratio IC50 [3] | further results
49 | Oc1c(C(c2ccccn2)N2CCOCC2)ccc2cccnc12 (stereo unspecified) |  | 1.6 |  | 
50 | CCN1CCN(C(c2cc(Cl)c3cccnc3c2O)N2CCCC2)CC1 (stereo unspecified) | 1.7 | 2.8 | 1.3 | IC50 (MES-SA [4]; read-out: pIC50 (converted)): 3.31 µM; IC50 (MES-SA [6]; read-out: pIC50 (converted)): 3.31 µM; IC50 (MES-SA/Dx5 [7]; read-out: pIC50 (converted)): 1.17 µM; IC50 (MES-SA/Dx5 [5]): 2.45 µM; IC50 (A-431 [8]): 8.71 µM; IC50 (A-431 [9]): 5.13 µM
51 | CCOCc1cc(CN2CCCCC2)c(O)c2ncccc12 | 6 |  |  | 
52 | Oc1c(CN2CCCCC2)ccc2cccnc12 | 4.1 |  |  | 
53 | CCN1CCN(C(c2cccnc2)c2cc(Cl)c3cccnc3c2O)CC1 (stereo unspecified) |  | 0.9 |  | 
54 | Oc1c(C(c2cccs2)N2CCCCC2)ccc2cccnc12 (stereo unspecified) |  | 0.8 |  | 
55 | Oc1c(CN2CCCCCC2)cc(Cl)c2cccnc12 | 2.1 |  | 1.3 | 
56 | Cc1ccccc1N1CCN(Cc2ccc(O)c3ncccc23)CC1 | 0.7 |  |  | 
57 | CN1CCN(C(c2ccccn2)c2cc(Cl)c3cccnc3c2O)CC1 (stereo unspecified) | 2.8 | 1.2 |  | 
58 | CN1CCN(C(c2ccncc2)c2ccc3cccnc3c2O)CC1 (stereo unspecified) |  |  | 1.6 | 
59 | CCN(CC)Cc1cc(Cl)c2cccnc2c1O | 6.2 |  |  | 
60 | COCc1cc(CN2CCCCC2)c(O)c2ncccc12 | 6.3 |  | 1.3 | 
61 | CCN1CCN(C(c2cccs2)c2ccc3cccnc3c2O)CC1 (stereo unspecified) |  | 0.6 |  | 
62 | Oc1ccc(CN2CCN(c3ccccc3)CC2)c2cccnc12 |  | 0.9 |  | 
63 | CCCOCc1cc(CN2CCCCC2)c(O)c2ncccc12 | 4.6 |  | 1.5 | 
64 | CCN1CCN(Cc2ccc(O)c3ncccc23)CC1 |  | 0.8 |  | 
65 | Oc1c(CN2CCN(c3ccccn3)CC2)cc(Cl)c2cccnc12 | 1.2 |  |  | 
66 | Oc1cccc2cccnc12 [OXYQUINOLINE] |  |  | 2.3 | 
67 | CCN(CC)Cc1ccc2cccnc2c1O | 2.7 |  |  | 
68 | CN1CCN(Cc2ccc3cccnc3c2O)CC1 | 2.3 |  |  | 
69 | CC1CCN(Cc2cc(COC(C)C)c3cccnc3c2O)CC1 | 4.1 |  |  | 
70 | Oc1c(C(c2cccs2)N2CCOCC2)cc(Cl)c2cccnc12 (stereo unspecified) |  | 0.6 |  | 
71 | CCCCOCc1cc(CN2CCN(C)CC2)c(O)c2ncccc12 | 2.4 |  |  | 
